dFosB act: activators of delta FosB homodimer, primary screen, biochemical, fluorescence polarization, TAMRA-CDK5 oligo, single point. Protein FosB (Mus musculus), P13346. purified delta FosB; percent of positive-control signal above neutral wells. activation, % at 25 µM. 340,000 compounds, 0.99% hits;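 active = mean activation above about 17%, with every replicate also reaching it, limit read from the data, passing the limit was not always enough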
FGF22 binding: binders of human FGF22 protein, primary screen, FGF22 synaptogenesis inhibitor project, biophysical, thermal shift, single point | AID 651658, 2012 | recombinant FGF22 thermal shift, SYPRO orange fluorescence; percent of sucrose octasulfate shift, DMSO zero | activity (Tm shift, normalised), % at 9.99 µM | Fibroblast growth factor 22 (Homo sapiens), Q9HCT0 | 340,000 compounds, 1.5% hits;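 active = mean Tm shift, scaled 0 neutral to 100 positive control, at about 1.3% or above, every replicate too, limit read from the data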
Target sequence (Q9HCT0 whole entry, looked up): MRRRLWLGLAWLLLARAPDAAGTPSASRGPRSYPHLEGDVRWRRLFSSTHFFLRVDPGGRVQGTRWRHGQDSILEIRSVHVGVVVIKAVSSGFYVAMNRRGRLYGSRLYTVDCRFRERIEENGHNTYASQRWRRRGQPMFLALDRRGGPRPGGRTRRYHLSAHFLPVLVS
F508del corr: F508del CFTR correction, initial screen, CFBE line, single point | CFBE cells, YFP halide quenching; stimulated with forskolin plus potentiator P3; % fluorescence drop versus neutral controls | activity (quench increase), % at 7.58 µM | AID 720511, 2013 | 350,000 compounds, 0.36% hits;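 active = mean added fluorescence quench of at least 8% versus neutral control, with both replicates also reaching 8%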;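 also: cells transiently co-express mutant CFTR-F508del with the halide-sensitive YFP; corrector assay measuring rescue of mutant channel to the surface after 24 h compound exposure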
S100A4 inh HTS: inhibitors of S100A4-myosin IIA peptide binding, primary screen, biochemical, fluorescence polarization, TAMRA-MyoIIA peptide | Protein S100-A4 (Homo sapiens), P26447 | inhibition, % at 10.7 µM | 360,000 compounds, 0.14% hits;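 active = mean inhibition of at least 70% across replicates, with every replicate also reaching that level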
Target sequence (P26447 whole entry, looked up): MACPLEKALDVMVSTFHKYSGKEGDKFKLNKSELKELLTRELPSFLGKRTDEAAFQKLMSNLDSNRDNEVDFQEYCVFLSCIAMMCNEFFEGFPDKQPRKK
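assay system = human S100A4 monomer with TAMRA-labelled myosin IIA peptide | also added = labelled myosin peptide probe, 5 nM | incubation = 5 min between mix addition and reading | control set = DMSO and TFP controls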
The depositor's hits bear a star; ? = inconclusive; · = not tested or not shown; + = active, no number. Shown are actives, neighbours in structure and some others; about 2.2% of the full set was active somewhere.

SMILES	dFosB act	FGF22 binding	F508del corr	S100A4 inh HTS
COc1cccc(-c2ccc([C@H]3[C@@H](C#N)N(C(=O)Cc4ccccc4)[C@@H]3CO)cc2)c1	·	-0.2	2.8	-6.8
O=C(C[C@@H]1CC[C@H](NC(=O)CN2CCOCC2)[C@H](CO)O1)NCCc1ccncc1	·	-0.2	0.7	-5.8
CCOc1ccc(C(C)=O)cc1CSc1nc2nc(C)cc(C)n2n1	-11.2	43.2*	-2.1	4.4
COc1ccc(/C=C2\SC(=S)N(CCC(=O)Nc3ccc(O)cc3)C2=O)cc1	34.3*	-0.1	0.6	4.4
O=C(Nc1ccc(C(F)(F)F)cc1)c1ccc(NC(=O)C2CCCO2)cc1 (configuration not stated)	17.0*	·	·	·
CCN1CCN(c2ccc(S(=O)(=O)N3CCCCC3)cc2NC(=O)/C=C/c2ccc(F)cc2)CC1	-14.8	-0.3	-4.2	1.5
O=C(NCc1ccccc1)[C@H]1[C@H](CO)[C@H]2Cn3c(cccc3=O)[C@@H]1N2	·	-0.2	0.4	1.8
C=CCc1cc(Cl)ccc1OCCCNCCO	0.8	44.5*	-1.7	-7.3
COc1cc(/C=N/Nc2ncc(C(F)(F)F)cc2Cl)cc(OC)c1OC	-2.8	43.4*	3.6	2.6
COc1cccc2c1C(=O)c1c(O)c3c(c(O)c1C2=O)C[C@@](O)(C(C)=O)C[C@@H]3O[C@H]1C[C@H](N)[C@H](O)[C@H](C)O1	-288.0	-0.2	75.4*	+
CN1C(=O)c2cccc3c(Cl)ccc(c23)C1=O	14.0	·	·	·
O=C(CN1CC(=O)Nc2ccccc21)NCCc1ccc(Cl)cc1Cl	-3.7	44.2*	-0.6	-2.1
Nc1ccc(C2=Nc3cccc4cccc(c34)N2)cc1	40.5*	43.4*	-3.0	-1.1
O=C(NCC[C@@H]1CC[C@H](NS(=O)(=O)c2ccccc2)[C@@H](CO)O1)c1cc(Cl)cc(Cl)c1	·	-0.5	-0.2	33.1
CS(=O)(=O)N1[C@H](C(=O)NC2CCC2)[C@@H](CO)[C@@H]2Cn3c(ccc(-c4cccc(F)c4)c3=O)[C@@H]21	·	·	-0.8	6.3
COc1ccc(/C=C(\C#N)C(=O)OCC(=O)NC2CC2)cc1	7.0	43.8*	-2.9	-3.7
O=S(=O)(c1ccc(F)cc1)N1CC[C@@H]2[C@H](CO)Nc3ccc(-c4ccccc4F)cc3[C@@H]21	·	0.0	-0.2	-9.0
C[C@@H]1CN([C@@H](C)CO)C(=O)c2cccc(NS(C)(=O)=O)c2O[C@@H]1CN(C)S(=O)(=O)c1ccccc1	·	-0.6	0.8	12.3
CCN(CC)C(=O)C1=C(C)N(Cc2ccccc2)C(=O)C(CC(=O)NCc2ccco2)C1 (configuration not stated)	·	43.1*	-3.3	?
Cn1cnnc1SCC(=O)Nc1ccc(S(=O)(=O)N2CCCC2)cc1	2.5	0.5	-1.8	9.6
CCC1(C2=CCCCC2)C(=O)NC(=S)N=C1N (configuration not stated)	0.5	0.5	8.7*	-68.2
C[C@H](CO)N1C[C@H](C)[C@@H](CN(C)C(=O)c2ccccc2F)Oc2ncc(-c3ccccc3)cc2C1=O	·	0.0	-3.1	2.0
CC1=NN(c2ccc(C(=O)O)cc2)C(=O)/C1=C\c1ccc(OC(=O)c2cccs2)cc1	-6.1	43.1*	-0.9	-0.2
Cc1cccc(C2Nc3cccc4cccc(c34)N2)c1	13.3	-0.3	0.0	-2.7
CN1CCN(c2ccc(Nc3ccnc4cc(Cl)ccc34)cc2)CC1	56.8*	·	-3.0	-10.6
COc1ccc2c3c([nH]c2c1)[C@H](CO)N(Cc1ccncc1)CC31CN(CC2CCOCC2)C1	·	-0.1	1.3	-7.9
O=C(CN1C(=O)/C(=C/c2ccccc2)SC1=S)NC1C=CS(=O)(=O)C1 (configuration not stated)	-0.3	0.1	-5.1	-3.7
COc1n[nH]c(C(=O)NCc2ccccc2)c1[N+](=O)[O-]	1.6	0.1	-0.7	1.2
O=C(Nc1ccc(F)cc1)C1CC(=O)n2ncnc2N1 (configuration not stated)	1.2	43.5*	-1.9	-2.3
O=C(Cc1ccccn1)NCC[C@H]1CC[C@@H](NC(=O)Nc2ccc(C(F)(F)F)cc2)[C@@H](CO)O1	·	-0.1	31.0*	-16.8

Source: PubChem (Broad Institute)
